Usually EC50 stands for the concentration at which the effect is half-maximal. A low value points to an effect from little substance.

EC50 data for 14 compounds are collected here from ChEMBL document CHEMBL2321783, “Structure-activity relationships of peptides incorporating a bioactive reverse-turn heterocycle at the melanocortin receptors: identification of a 5800-fold mouse melanocortin-3 receptor (mMC3R) selective antagonist/partial agonist versus the mouse melanocortin-4 receptor (mMC4R)” (J Med Chem, 2013).

Type in all cases: functional, cell-based
Holding throughout (details): hek293

Assay [1] concerns the target Melanocortin receptor 5 (Mus musculus, UniProt P41149). Nature of the assay: Agonist activity at mouse MC5 receptor expressed in HEK293 cells after 6 hrs by cAMP-based beta-galactosidase reporter gene assay. A digest of the protocol:
(§1)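 HEK-293 cells stably expressing the mouse receptor, kept in DMEM with 10% fetal calf serum, transfected with CRE/β-galactosidase reporter. Efficacy is relative to NDP-MSH on the same plate. EC50 is the mean of duplicate wells from three or more independent experiments, fitted by nonlinear least squares.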

Assay [2] addresses Melanocortin receptor 4 (Mus musculus, UniProt P56450). Nature of the assay: Agonist activity at mouse MC4 receptor expressed in HEK293 cells after 6 hrs by cAMP-based beta-galactosidase reporter gene assay. In outline:
as §1

For assay [3], the target named is Melanocyte-stimulating hormone receptor (Mus musculus, UniProt Q01727). The assay is described as follows: Agonist activity at mouse MC1 receptor expressed in HEK293 cells after 6 hrs by cAMP-based beta-galactosidase reporter gene assay. In outline: as §1
(A reporter such as luciferase makes a cellular process visible.)

Chain of Melanocyte-stimulating hormone receptor (Q01727 whole entry): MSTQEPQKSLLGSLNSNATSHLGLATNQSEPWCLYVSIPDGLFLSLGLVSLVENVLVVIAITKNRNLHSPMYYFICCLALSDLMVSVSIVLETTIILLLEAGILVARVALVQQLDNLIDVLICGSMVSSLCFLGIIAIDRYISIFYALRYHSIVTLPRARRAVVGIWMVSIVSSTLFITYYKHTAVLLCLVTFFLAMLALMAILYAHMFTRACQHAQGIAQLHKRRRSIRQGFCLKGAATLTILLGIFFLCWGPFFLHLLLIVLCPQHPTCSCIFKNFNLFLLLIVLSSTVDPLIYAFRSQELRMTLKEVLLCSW
Chain of Melanocortin receptor 4 (P56450 whole entry): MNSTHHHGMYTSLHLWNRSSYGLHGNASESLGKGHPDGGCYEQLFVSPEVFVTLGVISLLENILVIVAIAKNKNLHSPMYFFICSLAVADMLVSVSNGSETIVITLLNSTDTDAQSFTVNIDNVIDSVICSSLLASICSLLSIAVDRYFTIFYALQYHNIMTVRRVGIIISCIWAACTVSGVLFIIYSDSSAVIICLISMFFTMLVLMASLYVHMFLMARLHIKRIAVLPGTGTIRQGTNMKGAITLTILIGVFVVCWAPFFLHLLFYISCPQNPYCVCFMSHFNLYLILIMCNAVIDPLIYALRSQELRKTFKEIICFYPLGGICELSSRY
Chain of Melanocortin receptor 5 (P41149 whole entry): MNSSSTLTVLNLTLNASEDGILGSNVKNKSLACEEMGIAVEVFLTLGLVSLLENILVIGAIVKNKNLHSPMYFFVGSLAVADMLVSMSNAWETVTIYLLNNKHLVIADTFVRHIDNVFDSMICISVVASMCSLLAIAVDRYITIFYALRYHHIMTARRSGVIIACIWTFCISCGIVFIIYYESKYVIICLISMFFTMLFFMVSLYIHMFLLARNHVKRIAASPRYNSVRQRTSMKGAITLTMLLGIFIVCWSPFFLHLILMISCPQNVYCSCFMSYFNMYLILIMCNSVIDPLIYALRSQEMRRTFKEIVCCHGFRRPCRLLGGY

Regarding `C[C@@H]1NC(=O)[C@H](CC(N)=O)NC(=O)[C@H](Cc2c[nH]c3ccccc23)N2C[C@H](CCCN=C(N)N)NC(=O)[C@H](CSCC2=O)NC(=O)[C@@H](Cc2ccccc2)NC(=O)[C@H](Cc2cnc[nH]2)NC(=O)[C@@H](NC(=O)[C@@H](N)Cc2ccc(O)cc2)CSSC[C@@H](C(=O)N[C@@H](Cc2ccc(O)cc2)C(N)=O)NC(=O)[C@H](Cc2ccccc2)NC1=O`, the EC50 in assay [1] came out at 46 nM; in assay [2], 190 nM; in assay [3] it was 2.4 nM.

Regarding `C[C@@H]1NC(=O)[C@H](CC(N)=O)NC(=O)[C@H](Cc2c[nH]c3ccccc23)N2C[C@H](CCCNC(=N)N)NC(=O)[C@H](CSCC2=O)NC(=O)[C@@H](Cc2ccc(I)cc2)NC(=O)[C@H](Cc2c[nH]cn2)NC(=O)[C@@H](NC(=O)[C@@H](N)Cc2ccc(O)cc2)CSSC[C@@H](C(=O)N[C@@H](Cc2ccc(O)cc2)C(N)=O)NC(=O)[C@H](Cc2ccccc2)NC1=O`, the EC50 was determined as 9.8 nM in assay [1], 20 nM in assay [2] and 0.5 nM in assay [3].

On to `C[C@@H]1NC(=O)[C@H](CC(N)=O)NC(=O)[C@H](Cc2c[nH]c3ccccc23)N2C[C@H](CCCNC(=N)N)NC(=O)[C@H](CSCC2=O)NC(=O)[C@@H]2CCCN2C(=O)[C@H](Cc2c[nH]cn2)NC(=O)[C@@H](NC(=O)[C@@H](N)Cc2ccc(O)cc2)CSSC[C@@H](C(=O)N[C@@H](Cc2ccc(O)cc2)C(N)=O)NC(=O)[C@H](Cc2ccccc2)NC1=O`, for which the EC50 in assay [1] was 1100 nM; in assay [2] it was 5400 nM; in assay [3] it was 5000 nM.

On to `C[C@@H]1NC(=O)[C@H](CC(N)=O)NC(=O)[C@H](Cc2c[nH]c3ccccc23)N2C[C@H](CCCNC(=N)N)NC(=O)[C@H](CSCC2=O)NC(=O)[C@@H](Cc2ccc3ccccc3c2)NC(=O)[C@H](Cc2c[nH]cn2)NC(=O)[C@@H](NC(=O)[C@@H](N)Cc2ccc(O)cc2)CSSC[C@@H](C(=O)N[C@@H](Cc2ccc(O)cc2)C(N)=O)NC(=O)[C@H](Cc2ccccc2)NC1=O`, for which the figures for the EC50 in assay [1], in assay [2] and in assay [3] were 46 nM, 190 nM and 8.7 nM, respectively.

Turning to `C[C@@H]1NC(=O)[C@H](CC(N)=O)NC(=O)[C@H](Cc2c[nH]c3ccccc23)N2C[C@H](C)NC(=O)[C@H](CSCC2=O)NC(=O)[C@@H](Cc2ccccc2)NC(=O)[C@H](Cc2c[nH]cn2)NC(=O)[C@@H](NC(=O)[C@@H](N)Cc2ccc(O)cc2)CSSC[C@@H](C(=O)N[C@@H](Cc2ccc(O)cc2)C(N)=O)NC(=O)[C@H](Cc2ccccc2)NC1=O`, the EC50 in assay [1] amounted to 850 nM; in assay [2], 1300 nM; in assay [3], 19 nM.

With `C[C@@H]1NC(=O)[C@H](CC(N)=O)NC(=O)[C@H](Cc2c[nH]c3ccccc23)N2C[C@H](CCCCNC(=N)N)NC(=O)[C@H](CSCC2=O)NC(=O)[C@@H](Cc2ccccc2)NC(=O)[C@H](Cc2c[nH]cn2)NC(=O)[C@@H](NC(=O)[C@@H](N)Cc2ccc(O)cc2)CSSC[C@@H](C(=O)N[C@@H](Cc2ccc(O)cc2)C(N)=O)NC(=O)[C@H](Cc2ccccc2)NC1=O`, the EC50 in assay [1] is 350 nM; in assay [2], 965 nM; in assay [3], 15 nM.

For `C[C@@H]1NC(=O)[C@H](CC(N)=O)NC(=O)[C@H](Cc2c[nH]c3ccccc23)N2C[C@H](CCCNC(=N)N)NC(=O)[C@H](CSCC2=O)NC(=O)[C@@H](Cc2ccccc2)NC(=O)[C@@H]2CCCN2C(=O)[C@@H](NC(=O)[C@@H](N)Cc2ccc(O)cc2)CSSC[C@@H](C(=O)N[C@@H](Cc2ccc(O)cc2)C(N)=O)NC(=O)[C@H](Cc2ccccc2)NC1=O`, the EC50 in assay [1] amounted to 270 nM; in assay [2], 240 nM; in assay [3], 32 nM.

With `C[C@@H]1NC(=O)[C@@H](NC(=O)[C@@H](N)Cc2ccc(O)cc2)CSSC[C@@H](C(=O)N[C@@H](Cc2ccc(O)cc2)C(N)=O)NC(=O)[C@H](Cc2ccccc2)NC(=O)[C@H](C)NC(=O)[C@H](CC(N)=O)NC(=O)[C@H](Cc2c[nH]c3ccccc23)N2C[C@H](CCCNC(=N)N)NC(=O)[C@H](CSCC2=O)NC(=O)[C@@H](Cc2ccccc2)NC1=O`, the results for the EC50 in assay [1], in assay [2] and in assay [3] were 690 nM, 705 nM and 52 nM, respectively.

Turning to `C[C@@H]1NC(=O)[C@H](CC(N)=O)NC(=O)[C@H](Cc2c[nH]c3ccccc23)N2C[C@H](CCCNC(=N)N)NC(=O)[C@H](CSCC2=O)NC(=O)[C@@H](Cc2ccc(-c3ccccc3)cc2)NC(=O)[C@H](Cc2c[nH]cn2)NC(=O)[C@@H](NC(=O)[C@@H](N)Cc2ccc(O)cc2)CSSC[C@@H](C(=O)N[C@@H](Cc2ccc(O)cc2)C(N)=O)NC(=O)[C@H](Cc2ccccc2)NC1=O`, the concentration giving a half-maximal response (EC50) in assay [1] is 87 nM; in assay [2], 760 nM; in assay [3], 1.1 nM.

For the compound `C[C@@H]1NC(=O)[C@H](CC(N)=O)NC(=O)[C@H](Cc2c[nH]c3ccccc23)N2C[C@H](CCCNC(=N)N)NC(=O)[C@H](CSCC2=O)NC(=O)[C@@H](Cc2cccc3ccccc23)NC(=O)[C@H](Cc2c[nH]cn2)NC(=O)[C@@H](NC(=O)[C@@H](N)Cc2ccc(O)cc2)CSSC[C@@H](C(=O)N[C@@H](Cc2ccc(O)cc2)C(N)=O)NC(=O)[C@H](Cc2ccccc2)NC1=O`, the results for the EC50 in assay [1], in assay [2] and in assay [3] were 205 nM, 130 nM and 7.4 nM, respectively.

For the compound `C[C@@H]1NC(=O)[C@H](CC(N)=O)NC(=O)[C@H](Cc2ccc(-c3ccccc3)cc2)N2C[C@H](CCCNC(=N)N)NC(=O)[C@H](CSCC2=O)NC(=O)[C@@H](Cc2ccccc2)NC(=O)[C@H](Cc2c[nH]cn2)NC(=O)[C@@H](NC(=O)[C@@H](N)Cc2ccc(O)cc2)CSSC[C@@H](C(=O)N[C@@H](Cc2ccc(O)cc2)C(N)=O)NC(=O)[C@H](Cc2ccccc2)NC1=O`, the EC50 in assay [1] worked out at 830 nM; in assay [2], 980 nM; in assay [3] it was 20 nM.

`C[C@@H]1NC(=O)[C@H](CC(N)=O)NC(=O)[C@H](Cc2c[nH]c3ccccc23)N2C[C@H](CCCCN)NC(=O)[C@H](CSCC2=O)NC(=O)[C@@H](Cc2ccccc2)NC(=O)[C@H](Cc2c[nH]cn2)NC(=O)[C@@H](NC(=O)[C@@H](N)Cc2ccc(O)cc2)CSSC[C@@H](C(=O)N[C@@H](Cc2ccc(O)cc2)C(N)=O)NC(=O)[C@H](Cc2ccccc2)NC1=O`: the EC50 in assay [1] was found to be 460 nM; in assay [2], 420 nM; in assay [3] it was 30 nM.

On to `C[C@@H]1NC(=O)[C@H](CC(N)=O)NC(=O)[C@H](Cc2ccc3ccccc3c2)N2C[C@H](CCCNC(=N)N)NC(=O)[C@H](CSCC2=O)NC(=O)[C@@H](Cc2ccccc2)NC(=O)[C@H](Cc2c[nH]cn2)NC(=O)[C@@H](NC(=O)[C@@H](N)Cc2ccc(O)cc2)CSSC[C@@H](C(=O)N[C@@H](Cc2ccc(O)cc2)C(N)=O)NC(=O)[C@H](Cc2ccccc2)NC1=O`, for which the EC50 turned out to be 52 nM in assay [1], 220 nM in assay [2] and 6.2 nM in assay [3].

As for `C[C@@H]1NC(=O)[C@H](CC(N)=O)NC(=O)[C@H](Cc2c[nH]c3ccccc23)N2C[C@H](CCCNC(=N)N)NC(=O)[C@H](CSCC2=O)NC(=O)[C@@H](Cc2ccccc2)NC(=O)[C@H](Cc2ccccc2)NC(=O)[C@@H](NC(=O)[C@@H](N)Cc2ccc(O)cc2)CSSC[C@@H](C(=O)N[C@@H](Cc2ccc(O)cc2)C(N)=O)NC(=O)[C@H](Cc2ccccc2)NC1=O`, the concentration for a half-maximal effect (EC50) in assay [1] was found to be 415 nM; in assay [2], 290 nM; in assay [3], 1.94 nM.
